Measured values published in ChEMBL document CHEMBL3102784, “Salicylanilide diethyl phosphates: synthesis, antimicrobial activity and cytotoxicity” (Bioorg Med Chem, 2014).
Values after ≈ are worked out from the molar mass of the structure shown. Active and inactive are the calls of the source. The rule behind the calls is not given here.

Legend:
Candida tropicalis = test: Antifungal activity against Candida tropicalis 156 at 500 micromol/L after 24 to 48 hrs by broth microdilution method; type: functional, organism-based
Method in brief: (§1)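 Broth microdilution in RPMI 1640 with glutamine, fluconazole as reference. For yeasts, MIC is ≥80% growth reduction (IC80) versus control. For filamentous fungi, the value is expressed as IC50. Readings at 24 and 48 h.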

[1] = tested on: Staphylococcus epidermidis; test: Antibacterial activity against Staphylococcus epidermidis H 6966/08 after 48 hrs by broth microdilution method; type: functional; conditions: H 6966/08, 48 h
Method in brief: (§2)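 Broth microdilution in Mueller–Hinton broth, compounds dissolved in DMSO, tested over a dilution series from 500 downward. MIC taken as ≥95% growth reduction (IC95) versus drug-free control. Benzylpenicillin comparator. Readings at 24 and 48 h.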

Candida albicans [2] = test: Antifungal activity against Candida albicans ATCC 44859 after 24 hrs by broth microdilution method; type: functional; conditions: ATCC 44859, 24 h; method in brief: as §1
Nakaseomyces glabratus = test: Antifungal activity against Candida glabrata 20/I at 500 micromol/L after 24 to 48 hrs by broth microdilution method; type: functional, organism-based; method in brief: as §1
Aspergillus fumigatus [3] = test: Antifungal activity against Aspergillus fumigatus 231 after 24 hrs by broth microdilution method; type: functional; conditions: Aspergillus fumigatus, 231, 24 h; method in brief: as §1
Candida albicans [4] = test: Antifungal activity against Candida albicans ATCC 44859 after 48 hrs by broth microdilution method; type: functional; conditions: ATCC 44859, 48 h; method in brief: as §1
Staphylococcus aureus [5] = test: Antibacterial activity against Staphylococcus aureus CCM 4516/08 after 48 hrs by broth microdilution method; type: functional; conditions: CCM 4516/08, 48 h; method in brief: as §2
Trichosporon asahii [6] = test: Antifungal activity against Trichosporon asahii 1188 after 24 hrs by broth microdilution method; type: functional; conditions: Trichosporon asahii, 1188, 24 h; method in brief: as §1
Staphylococcus aureus [7] = test: Antibacterial activity against Staphylococcus aureus CCM 4516/08 after 24 hrs by broth microdilution method; type: functional; conditions: CCM 4516/08, 24 h; method in brief: as §2
Pseudomonas aeruginosa = test: Antibacterial activity against Pseudomonas aeruginosa CCM 1961 at 500 micromol/L after 24 to 48 hrs by broth microdilution method; type: functional, organism-based; method in brief: as §2
Mycobacterium kansasii [8] = test: Antimycobacterial activity against Mycobacterium kansasii My 235/80 after 7 days; type: functional; conditions: My 235/80, 168 h
Method in brief: (§3)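 Micromethod MIC in Šula's semisynthetic medium at 37 °C. Compounds added in DMSO at 1000 down to 0.032 µmol/L. Isoniazid standard in sterile water at 0.5–250 µmol/L. Inocula: H37Rv 10^3, M. avium 10^5, M. kansasii 10^4. Read at 14 and 21 d, plus 7 d for M. kansasii.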

Staphylococcus aureus [9] = test: Antibacterial activity against methicillin-resistant Staphylococcus aureus H 5996/08 after 48 hrs by broth microdilution method; type: functional; conditions: H 5996/08, 48 h; method in brief: as §2
Pichia kudriavzevii [10] = test: Antifungal activity against Candida krusei E28 after 48 hrs by broth microdilution method; type: functional; conditions: E28, 48 h; method in brief: as §1
Klebsiella pneumoniae [11] = test: Antibacterial activity against ESBL-positive Klebsiella pneumoniae J 14368/08 at 500 micromol/L after 24 to 48 hrs by broth microdilution method; type: functional, organism-based; method in brief: as §2
[12] = tested on: Staphylococcus epidermidis; test: Antibacterial activity against Staphylococcus epidermidis H 6966/08 after 24 hrs by broth microdilution method; type: functional; conditions: H 6966/08, 24 h; method in brief: as §2
Trichosporon asahii [13] = test: Antifungal activity against Trichosporon asahii 1188 after 48 hrs by broth microdilution method; type: functional; conditions: Trichosporon asahii, 1188, 48 h; method in brief: as §1
Lichtheimia corymbifera [14] = test: Antifungal activity against Absidia corymbifera 272 after 48 hrs by broth microdilution method; type: functional; conditions: Lichtheimia corymbifera, 272, 48 h; method in brief: as §1
HepG2 = test: Cytotoxicity against human HepG2 cells after 24 hrs by CellTiter assay; type: cell-based; conditions: HepG2, 24 h
Method in brief: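 HepG2 cells (passage 27–33) in MEM with 10% FBS, L-glutamine and NEAA, seeded at 1×10^4 per well. Treated next day with compounds at 0.1–100 µM (or 0.1–25 µmol/L), triplicates, <1% DMSO, for 24 h at 37 °C, 5% CO2. MTS reagent added for 2 h, absorbance read at 490 nm. IC50 taken against untreated (100%) and 10% DMSO (0%) controls.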

Staphylococcus aureus [15] = test: Antibacterial activity against methicillin-resistant Staphylococcus aureus H 5996/08 after 24 hrs by broth microdilution method; type: functional; conditions: H 5996/08, 24 h; method in brief: as §2
Mycobacterium avium [16] = test: Antimycobacterial activity against isoniazid, rifampicin, ethambutol and ofloxacin-resistant Mycobacterium avium My 330/88 after 21 days; type: functional; conditions: My 330/88, 504 h; method in brief: as §3
[17] = tested on: Trichophyton mentagrophytes; test: Antifungal activity against Trichophyton mentagrophytes 445 after 72 hrs by broth microdilution method; type: functional; conditions: Trichophyton mentagrophytes, 445, 72 h
Method in brief: (§4)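 Filamentous dermatophyte tested by broth microdilution in RPMI 1640 with glutamine, fluconazole as reference. Value expressed as IC50 relative to growth control. Read at 72 and 120 h.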

Mycobacterium kansasii [18] = test: Antimycobacterial activity against Mycobacterium kansasii 6509/96 after 21 days; type: functional; conditions: 6509/96, 504 h; method in brief: as §3
Mycobacterium kansasii [19] = test: Antimycobacterial activity against Mycobacterium kansasii My 235/80 after 14 days; type: functional; conditions: My 235/80, 336 h; method in brief: as §3
Enterococcus sp. = test: Antibacterial activity against Enterococcus sp. J 14365/08 at 500 micromol/L after 24 to 48 hrs by broth microdilution method; type: functional, organism-based; method in brief: as §2
Aspergillus fumigatus [20] = test: Antifungal activity against Aspergillus fumigatus 231 after 48 hrs by broth microdilution method; type: functional; conditions: Aspergillus fumigatus, 231, 48 h; method in brief: as §1
Pichia kudriavzevii [21] = test: Antifungal activity against Candida krusei E28 after 24 hrs by broth microdilution method; type: functional; conditions: E28, 24 h; method in brief: as §1
Lichtheimia corymbifera [22] = test: Antifungal activity against Absidia corymbifera 272 after 24 hrs by broth microdilution method; type: functional; conditions: Lichtheimia corymbifera, 272, 24 h; method in brief: as §1
Escherichia coli = test: Antibacterial activity against Escherichia coli CCM 4517 at 500 micromol/L after 24 to 48 hrs by broth microdilution method; type: functional, organism-based; method in brief: as §2
[23] = tested on: Mycobacterium tuberculosis; test: Antimycobacterial activity against Mycobacterium tuberculosis H37Rv My 331/88 after 21 days; type: functional; conditions: H37Rv My 331/88, 504 h; method in brief: as §3
[24] = tested on: Trichophyton mentagrophytes; test: Antifungal activity against Trichophyton mentagrophytes 445 after 120 hrs by broth microdilution method; type: functional; conditions: Trichophyton mentagrophytes, 445, 120 h; method in brief: as §4
Mycobacterium avium [25] = test: Antimycobacterial activity against isoniazid, rifampicin, ethambutol and ofloxacin-resistant Mycobacterium avium My 330/88 after 14 days; type: functional; conditions: My 330/88, 336 h; method in brief: as §3
Mycobacterium kansasii [26] = test: Antimycobacterial activity against Mycobacterium kansasii 6509/96 after 7 days; type: functional; conditions: 6509/96, 168 h; method in brief: as §3
[27] = tested on: Mycobacterium tuberculosis; test: Antimycobacterial activity against Mycobacterium tuberculosis H37Rv My 331/88 after 14 days; type: functional; conditions: H37Rv My 331/88, 336 h; method in brief: as §3
Mycobacterium kansasii [28] = test: Antimycobacterial activity against Mycobacterium kansasii 6509/96 after 14 days; type: functional; conditions: 6509/96, 336 h; method in brief: as §3
Mycobacterium kansasii [29] = test: Antimycobacterial activity against Mycobacterium kansasii My 235/80 after 21 days; type: functional; conditions: My 235/80, 504 h; method in brief: as §3
Klebsiella pneumoniae [30] = test: Antibacterial activity against Klebsiella pneumoniae D 11750/08 at 500 micromol/L after 24 to 48 hrs by broth microdilution method; type: functional, organism-based; method in brief: as §2

CCOP(=O)(OCC)Oc1cc(Cl)ccc1C(=O)Nc1cccc(C(F)(F)F)c1
Activity (Candida tropicalis): inactive | MIC95 [1]: 31.2 µM (≈ 14.1 µg/mL) | MIC80 (Candida albicans [2]): > 500 µM | Activity (Nakaseomyces glabratus): inactive | MIC50 (Aspergillus fumigatus [3]): > 500 µM | MIC80 (Candida albicans [4]): > 500 µM | MIC95 (Staphylococcus aureus [5]): 62.5 µM (≈ 28.2 µg/mL) | MIC80 (Trichosporon asahii [6]): > 500 µM | MIC95 (Staphylococcus aureus [7]): 31.2 µM (≈ 14.1 µg/mL) | Activity (Pseudomonas aeruginosa): inactive | MIC (Mycobacterium kansasii [8]): 2 µM (≈ 0.904 µg/mL) | MIC95 (Staphylococcus aureus [9]): 62.5 µM (≈ 28.2 µg/mL) | MIC80 (Pichia kudriavzevii [10]): > 500 µM | Activity (Klebsiella pneumoniae [11]): inactive | MIC95 [12]: 15.6 µM (≈ 7.06 µg/mL) | MIC80 (Trichosporon asahii [13]): > 500 µM | MIC50 (Lichtheimia corymbifera [14]): > 500 µM | IC50 (HepG2): 3.85 µM | MIC95 (Staphylococcus aureus [15]): 31.2 µM (≈ 14.1 µg/mL) | MIC (Mycobacterium avium [16]): 16 µM (≈ 7.23 µg/mL) | MIC50 [17]: 31.2 µM (≈ 14.1 µg/mL) | MIC (Mycobacterium kansasii [18]): 8 µM (≈ 3.61 µg/mL) | MIC (Mycobacterium kansasii [19]): 4 µM (≈ 1.81 µg/mL) | Activity (Enterococcus sp.): inactive | MIC50 (Aspergillus fumigatus [20]): > 500 µM | MIC80 (Pichia kudriavzevii [21]): > 500 µM | MIC50 (Lichtheimia corymbifera [22]): > 500 µM | Activity (Escherichia coli): inactive | MIC [23]: 4 µM (≈ 1.81 µg/mL) | MIC50 [24]: 31.2 µM (≈ 14.1 µg/mL) | MIC (Mycobacterium avium [25]): 16 µM (≈ 7.23 µg/mL) | MIC (Mycobacterium kansasii [26]): 4 µM (≈ 1.81 µg/mL) | MIC [27]: 4 µM (≈ 1.81 µg/mL) | MIC (Mycobacterium kansasii [28]): 8 µM (≈ 3.61 µg/mL) | MIC (Mycobacterium kansasii [29]): 4 µM (≈ 1.81 µg/mL) | Activity (Klebsiella pneumoniae [30]): inactive
